Source: PubChem BioAssay
MT1-MMP act inh – MT1-MMP (human) activation inhibition | GFP/RFP ratio change, % at 20 µM | P50281 | 0.061% of 360,000 active | HT1080 RFP-PRO-GFP cells, GFP/RFP ratio fluorescence, overnight; percent of plate control window, DMSO zero;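 active = GFP/RFP ratio change of at least 30% with cell ATP level not reduced by more than half and red fluorescence within 50% of control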
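system = RFP-PRO-GFP reporter HT1080 cells | dosing = 20 µM single dose, 1% DMSO | timing = overnight cell settling, then overnight compound exposure, 37 °C, 5% CO2 | read-out basis = GFP/RFP fluorescence ratio | controls = DMSO and RFP-L50D-GFP cell wells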
MLLE-PAM2 inh – inhibitors of microRNA-mediated deadenylation, human PABP1 MLLE binding; GST-MLLE / FITC-PAM2 fluorescence polarization; inhibition, % at 20 µM; 0.36% of 360,000 active; in the data active = inhibition above about 35%, passing the limit was not always enough;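 also: plate controls were DMSO wells with GST-MLLE for no effect and wells lacking GST-MLLE protein for full effect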
Target sequence (P11940 whole entry, looked up): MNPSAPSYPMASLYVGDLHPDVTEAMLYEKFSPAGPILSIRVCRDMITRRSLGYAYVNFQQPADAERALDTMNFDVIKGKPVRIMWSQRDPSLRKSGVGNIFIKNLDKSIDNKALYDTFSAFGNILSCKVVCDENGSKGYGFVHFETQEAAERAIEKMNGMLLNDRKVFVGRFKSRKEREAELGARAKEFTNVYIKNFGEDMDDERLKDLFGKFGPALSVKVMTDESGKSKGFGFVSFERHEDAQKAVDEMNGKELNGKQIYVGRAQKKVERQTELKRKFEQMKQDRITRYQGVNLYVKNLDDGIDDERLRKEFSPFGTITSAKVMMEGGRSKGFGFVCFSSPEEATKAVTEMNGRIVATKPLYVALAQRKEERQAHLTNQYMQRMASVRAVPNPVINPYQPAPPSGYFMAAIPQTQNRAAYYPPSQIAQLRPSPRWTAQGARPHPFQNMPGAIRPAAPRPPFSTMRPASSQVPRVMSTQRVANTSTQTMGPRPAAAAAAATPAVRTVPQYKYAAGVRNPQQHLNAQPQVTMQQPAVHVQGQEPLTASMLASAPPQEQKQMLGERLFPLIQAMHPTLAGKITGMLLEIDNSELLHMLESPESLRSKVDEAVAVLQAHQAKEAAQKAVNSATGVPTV
eIF4H inh – inhibitors of RNA binding by human eIF4H; eIF4H fluorescence polarization binding assay; inhibition, % at 35 µM; 0.94% of 290,000 active; AID 2012;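 also: calls also rest on retests at 20 µM and on dose response follow-up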
SKN-1 inh – inhibitors of C. elegans SKN-1 | C. elegans VP596 Pgst-4::GFP/RFP ratio, acrylamide-induced, 24 h | 0.49% of 360,000 active | inhibition, % at 21.8 µM;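 active = interference check ratio from 0.5 to 1.5 plus GFP to RFP signal ratio inhibition reaching or exceeding a fixed threshold, cut at about 30% in these data, passing the limit was not always enough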
PABP polyA inh – PABP-poly(A) binding inhibition | PABP-poly(A) RNA binding, fluorescence polarization | calls only at 35 µM | P11940 | 1% of 290,000 active;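 also: calls also rest on retests at 20 µM and on dose response follow-up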
* marks the source's active call; other numbers are inactive results; i = inactive; u = inconclusive; x = no result given; + = active, no number. This is a sample that favours compounds with a hit; in the whole collection about 1.8% have one here. Unless noted, no rule for the calls is given here.

SMILES	MT1-MMP act inh	MLLE-PAM2 inh	eIF4H inh	SKN-1 inh	PABP polyA inh
Cc1cc2cc(CNC(=O)CC(C)C)ccc2n1C	23	20	28	50	i
Cc1ccc2c(CC(=O)OCc3cc(=O)n4c(n3)sc3ccccc34)coc2c1	10	-7	70*	12	i
Cc1oc(/N=C/c2ccc(O)cc2O)c(C#N)c1C	3	32	u	8	i
O=C1CN(C(=O)/C=C/c2ccco2)c2ccccc2N1	-2	-16	71*	-4	i
O=S(=O)(/N=C(/Sc1ccccc1)c1ccccc1)c1ccccc1	-3	38*	7	-18	i
CCOC(=O)C(C(=O)Cc1ccccc1)c1ccccc1 (stereo unspecified)	3	-1	x	7	x
Cc1ccc(OCC(=O)N2CCN(C(=O)c3cccs3)CC2)cc1	-3	3	+	19	+
CN(C)c1ccc(N=Nc2ccccc2Br)cc1	7	1	-3	18	i
Cc1nc(SCC(=O)NCc2ccco2)c2c(C)c(C)sc2n1	5	2	-2	-14	i
Cc1cccc(-c2ccc(O)cc2CN2CCN(c3ncc(Cc4ccccc4)cn3)CC2)c1	-1	x	x	13	x
Cc1[nH]n(C2=NCCS2)c(=O)c1N=Nc1ccccc1	9	40*	1	-1	i
COc1ccc(-n2sc3ccc(F)cc3c2=O)cc1	8	41*	x	-2	x
Cc1cccc(NC(=O)CC2Nc3cccc4cccc(c34)NC2=O)c1 (stereo unspecified)	4	17	113*	7	+
Nc1n[nH]c(=S)n1/N=C1/C(=O)Nc2ccccc21	2	45*	38	1	i
CCc1nn2c(=O)cc(COc3ccc(/C=C4\C(=N)N5N=C(C)SC5=NC4=O)cc3)nc2s1	-9	-3	70*	-2	+
O=C(O)c1cccc(-c2ccc(/C=N/NC(=O)C3COc4ccccc4O3)o2)c1 (stereo unspecified)	5	-5	72*	-11	i
COc1ccccc1NC(=O)Cc1nc(=O)[nH]c(=O)[nH]1	0	-4	x	-6	x
CCCCc1c(Cc2ccccc2)ncn1CCc1ccccc1OC	2	x	x	-10	x
COc1cc2c(cc1OC)CN(C(=O)COc1ccc(C#N)cc1)CC2	3	13	6.8*	1	+
CCC1S/C(=C(\C#N)C(=O)NCc2ccco2)N(c2ccc(F)cc2)C1=O (stereo unspecified)	-3	3	27	12	i
O=C(CCc1ccc(O)c(O)c1)N/N=C/c1cc2c(cc1[N+](=O)[O-])OCO2	-1	15	94*	4	+
COc1ccc(COC(=O)CCCN=C2NS(=O)(=O)c3ccccc32)cc1F	1	-8	x	9	x
COc1cc(/C=C2\CCCc3c2nc2ccccc2c3C(=O)O)cc(OC)c1O	3	18	29	-3	i
O=S(=O)(O)c1cc(O)c2ccc(Nc3ccccc3)cc2c1	-3	13	x	17	x
COC(=O)c1sc(NC(=S)NC(=O)c2ccccc2)nc1C	-1	28	2	-8	i
SMILES	MT1-MMP act inh	MLLE-PAM2 inh	eIF4H inh	SKN-1 inh	PABP polyA inh
CCCSc1nc(N2CCOCC2)c2c(c1C#N)CC(C)(C)SC2	-2	0	-8	38*	i
CCCC(=O)NC(=S)Nc1sc2c(c1C(N)=O)CCC2	0	14	91	9	+
COc1ccc(C2=CC3=C(Br)C(=O)C(C)(OC(=O)c4ccc(Cl)nc4)C(=O)C3=CO2)cc1 (stereo unspecified)	x	x	86	x	+
Cc1[nH]n(-c2ccccc2)c(=O)c1/C=N/n1c(C)nc2ccccc2c1=O	0	6	1	14	+
O=C(O)CCC(=O)Nc1sc2c(c1C(=O)Nc1cccc3ccccc13)CCCCC2	-16	-78	58*	7	+
C=CCN(CC=C)CC(O)CN(c1cc([N+](=O)[O-])ccc1OC)S(=O)(=O)c1ccccc1 (stereo unspecified)	4	-26	-2	38*	i
CCCOc1ccc(F)cc1-c1cc(C(=O)NCc2cccs2)[nH]n1	-3	-3	x	33	x
CCC1CCCCN1CCCNC(=O)C1CC(=O)N(CCc2ccccc2)C1 (stereo unspecified)	1	7	56	4	i
CCc1ccccc1OCC(=O)N(CC)CC(=O)NCc1ccc(F)cc1	-1	-2	+	-11	+
O=C(CNc1ccc(Br)cc1)c1ccccc1	-2	14	14	36*	i
O=C1C2C3C=CC(C3)C2C(=O)N1c1cccc2cccnc12 (stereo unspecified)	-2	6	9	9	i
CCOc1ccc(N2CC(C(=O)Nc3ccc(OC)c(S(=O)(=O)N4CCCCC4)c3)CC2=O)cc1 (stereo unspecified)	2	-22	3	-10	+
CCN(CC)c1cccc(OC2=NS(=O)(=O)c3ccccc32)c1	72	-16	58*	47	i
Cc1ccc(C(C(=O)NC2CCCC2)N(C(=O)CNC(=O)c2ccco2)c2ccccc2)o1 (stereo unspecified)	0	14	-6	8	i
N=c1c(C(=O)NCc2ccccc2)cc2c(=O)n3ccccc3nc2n1Cc1ccco1	-11	4	84*	37*	+
CCN(CC)C(=O)c1cccc(-c2csc(C(C)(O)c3cccc(F)c3)n2)c1 (stereo unspecified)	0	-5	x	-2	x
O=C(c1cc2c(s1)CCCC2)N1CCN(Cc2ccc3c(c2)OCO3)CC1	1	4	-12	12	i
O=C(c1ccccc1)N(CCO)Cc1cc2cc3c(cc2[nH]c1=O)OCCO3	-5	57*	-7	-3	u
O=C(NCc1cccc(F)c1)Nc1nnc([C@@H]2C[C@H](O)[C@@H](CO)O2)s1	-3	1	x	-11	x
CCCCCCCCCCCCCCCC[N+](C)(C)CCN(Cc1ccc(OC)cc1)c1ncccn1	-23	-4	x	59*	x
COCCn1c(C)cc(/C=C2/SC(=O)N(C(C)C(=O)OC)C2=O)c1C (stereo unspecified)	2	8	3	-3	i
COc1cc(/C=C2\CCCc3c2nc2ccccc2c3C(=O)O)cc([N+](=O)[O-])c1O	10	20	80*	-7	+
C/C=C/C(=O)OCC(=O)Nc1ccc(SC(F)F)cc1	6	29	+	7	+
Cc1nc2cc(NC(=O)C3COc4ccccc4O3)ccc2s1 (stereo unspecified)	1	-101	-2	-10	+
CCc1cc(Cn2nc(-c3ccccc3)cc2C(=O)NCc2cccs2)on1	5	-5	x	1	x
O=C(CCN1CCOCC1)c1ccccc1	1	30	3	0	i
CN(C)C(=O)c1cccc(-c2cnc3c(NC=O)cc(-c4ccc(N(C)C)cc4)cn23)c1	-57	-50	x	36*	x
CC(=O)Nc1ccc2c(O)cc(S(=O)(=O)O)cc2c1	4	8	x	7	x
CC(C)c1nc(SCC(=O)Nc2ccc(N3CCOCC3)cc2)c2ccccc2n1	0	45*	-1	0	i
COC(=O)C12OCC34C(CC5C(C)=C(O)C(=O)CC5(C)C3C(O)C1O)OC(=O)C(OC(=O)C=C(C)C)C24 (stereo unspecified)	-36	4	x	41*	x
